{"data": "Measured values gathered from unrelated publications", "target": "Death-associated protein kinase 3 (DAPK3, Homo sapiens, UniProt O43293)", "note": "Lines come from different studies, so protocols differ."}
{"SMILES": "Cc1ccc(Nc2nccc(N(C)c3ccc4c(C)n(C)nc4c3)n2)cc1S(N)(=O)=O", "test": "enzyme activity, inhibitor", "setting": "10 µM", "endpoint": "inhibition", "value": "-2%"}
{"SMILES": "Cc1ccc(C(=O)Nc2ccc(CN3CCN(C)CC3)c(C(F)(F)F)c2)cc1C#Cc1cnc2cccnn12", "test": "enzyme activity, inhibitor", "setting": "23.5 nM", "endpoint": "remaining activity", "value": "99%"}
{"SMILES": "COc1cc2ncnc(Nc3ccc(Oc4ccccc4)c(C)c3C)c2cc1OC", "test": "enzyme activity, inhibitor", "setting": "1 µM", "endpoint": "inhibition", "value": "1%"}
{"SMILES": "O=S(=O)(NC1CCC(c2cc(F)ccc2F)(S(=O)(=O)c2ccc(Cl)cc2)CC1)C(F)(F)F (centres unmarked)", "test": "cell-free assay, competition with immobilised ligand", "setting": "1 µM", "endpoint": "remaining binding", "value": "97%"}
{"SMILES": "CCCS(=O)(=O)Nc1ccc(F)c(C(=O)c2c[nH]c3ncc(-c4ccc(Cl)cc4)cc23)c1F", "test": "enzyme activity, inhibitor", "setting": "1 µM", "endpoint": "inhibition", "value": "< 10%"}
{"SMILES": "C[C@H](c1cccc(C#N)c1)n1cc(Cl)cc(C(N)=O)c1=N", "test": "cell-free assay, competition with immobilised ligand", "setting": "1 µM", "endpoint": "remaining binding", "value": "100%"}
{"SMILES": "Cn1c2c(c3ccc(Cl)c(Cl)c31)C(C#N)C1(CCNCC1)NC2=O (racemic)", "test": "thermal stability, DSF", "setting": "10 µM", "endpoint": "ΔTm", "value": "> 8 °C"}
{"SMILES": "CCCCN(CCCC)C(=O)CN1C[C@H](c2cc(OC)c3c(c2)OCO3)[C@@H](C(=O)O)[C@@H]1CC(C)(C)CCC", "test": "cell-free assay, competition with immobilised ligand", "setting": "1 µM", "endpoint": "remaining binding", "value": "100%"}
{"SMILES": "O=C1NC(=O)c2cc(Nc3ccc(F)cc3)c(Nc3ccc(F)cc3)cc21", "test": "cell-free assay", "setting": "0.5 µM", "endpoint": "remaining signal", "value": "101%"}
{"SMILES": "CCN(CC)CCNC(=O)c1c(C)[nH]c(/C=C2\\C(=O)Nc3ccc(F)cc32)c1C", "test": "enzyme activity, inhibitor", "setting": "0.3 µM", "endpoint": "inhibition", "value": "35%"}
{"SMILES": "Cc1sc(C(=O)NC2COC2)cc1-n1cc(NC(=O)Nc2c(F)cccc2Cl)cn1", "test": "enzyme activity, inhibitor", "setting": "10 µM", "endpoint": "remaining activity", "value": "101%"}
{"SMILES": "Cc1cc(NC(=O)c2cccc3cc(-c4cccc5[nH]nc(N)c45)ccc23)ccc1F", "test": "enzyme activity, inhibitor", "setting": "0.1 µM", "endpoint": "activity vs control", "value": "105%"}
{"SMILES": "O=c1nc(-c2ccccn2)sc2ccccc12", "test": "binding, competition with immobilised ligand", "setting": "1 µM", "endpoint": "remaining binding", "value": "91%"}
{"SMILES": "CCN(CC)c1ccc(C2=NNC(=O)CC2C)cc1[N+](=O)[O-] (centres unmarked)", "test": "enzyme activity, inhibitor", "setting": "10 µM", "endpoint": "remaining activity", "value": "100%"}
{"SMILES": "COc1cc(-c2cn(C3CCc4ccccc4N(CC(F)(F)F)C3=O)nn2)ccc1-n1ccc(C)n1 (centres unmarked)", "test": "cell-free assay, competition with immobilised ligand", "setting": "1 µM", "endpoint": "remaining binding", "value": "100%"}
{"SMILES": "CS(=O)(=O)CCNCc1ccc(-c2ccc3ncnc(Nc4ccc(OCc5cccc(F)c5)c(Cl)c4)c3c2)o1", "test": "cell-free assay", "setting": "0.5 µM", "endpoint": "remaining signal", "value": "97.4%"}
{"SMILES": "COc1cc(-c2cc(-c3ccc(N4CCNCC4)cc3)cnc2C)cc(OC)c1OC", "test": "enzyme activity, inhibitor", "setting": "0.1 µM", "endpoint": "inhibition", "value": "1%"}
{"SMILES": "C#Cc1cccc(Nc2ncnc3cc(OCCOC)c(OCCOC)cc23)c1", "test": "cell-free assay", "setting": "0.5 µM", "endpoint": "remaining signal", "value": "95.4%"}
{"SMILES": "CCCOc1ccc(OC)c(F)c1C(=O)c1ccc(C(=O)N[C@@H]2CNC[C@H]2NC(=O)c2ccc3[nH]ncc3c2)cc1", "test": "enzyme activity, inhibitor", "setting": "10 µM", "endpoint": "remaining activity", "value": "40%"}
{"SMILES": "CNC(=O)c1cc(Oc2ccc(NC(=O)Nc3ccc(Cl)c(C(F)(F)F)c3)cc2)ccn1", "test": "cell-free assay", "setting": "0.5 µM", "endpoint": "remaining signal", "value": "92.9%"}
{"SMILES": "CC(C)(C)c1nc2c(s1)c1nc(N)ncc1c1ccc(NS(=O)(=O)c3c(F)cccc3F)c(F)c12", "test": "enzyme activity, inhibitor, radiometric", "setting": "1 µM", "endpoint": "remaining activity", "value": "58%"}
{"SMILES": "CSc1cccnc1N1CCN(Cc2nc3ccccc3[nH]2)CC1", "test": "cell-free assay, competition with immobilised ligand", "setting": "1 µM", "endpoint": "remaining binding", "value": "100%"}
{"SMILES": "Oc1cccc(-c2nc(N3CCOCC3)c3oc4ncccc4c3n2)c1", "test": "cell-free assay", "setting": "0.5 µM", "endpoint": "remaining signal", "value": "93.1%"}
